Our source for the IC50 and Ratio IC50 values is ChEMBL document CHEMBL2086340, “Synthesis and biological evaluation of 2-benzylamino-4(5)-(6-methylpyridin-2-yl)-5(4)-([1,2,4]triazolo[1,5-a]-pyridin-6-yl)thiazoles as transforming growth factor-β type 1 receptor kinase inhibitors” (Eur J Med Chem, 2012).

Experiment [1] concerns the target Mitogen-activated protein kinase 14 (Homo sapiens, UniProt Q16539). Kind of experiment: Inhibition of human recombinant p38alpha expressed in Escherichia coli using ATF2 as a substrate by radioisotopic protein kinase assay.
The species named for another experiment is Homo sapiens. Nature of the experiment: Selectivity index, ratio of IC50 for human recombinant p38alpha to IC50 for human recombinant ALK5. Summed up:
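Index is IC50(p38α)/IC50(ALK5), each from a radioisotopic ³³P protein kinase assay run by a contract lab. The p38α was untagged human recombinant protein expressed in E. coli and purified on Ni–NTH–agarose, with ATF2 as substrate. The ALK5 kinase domain was human recombinant GST-fusion protein from baculovirus-infected Sf9 cells, with casein as substrate.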

The next experiment deals with T1, TGF-beta receptor type-1 (Homo sapiens, UniProt P36897).
T1 sequence (P36897 whole entry): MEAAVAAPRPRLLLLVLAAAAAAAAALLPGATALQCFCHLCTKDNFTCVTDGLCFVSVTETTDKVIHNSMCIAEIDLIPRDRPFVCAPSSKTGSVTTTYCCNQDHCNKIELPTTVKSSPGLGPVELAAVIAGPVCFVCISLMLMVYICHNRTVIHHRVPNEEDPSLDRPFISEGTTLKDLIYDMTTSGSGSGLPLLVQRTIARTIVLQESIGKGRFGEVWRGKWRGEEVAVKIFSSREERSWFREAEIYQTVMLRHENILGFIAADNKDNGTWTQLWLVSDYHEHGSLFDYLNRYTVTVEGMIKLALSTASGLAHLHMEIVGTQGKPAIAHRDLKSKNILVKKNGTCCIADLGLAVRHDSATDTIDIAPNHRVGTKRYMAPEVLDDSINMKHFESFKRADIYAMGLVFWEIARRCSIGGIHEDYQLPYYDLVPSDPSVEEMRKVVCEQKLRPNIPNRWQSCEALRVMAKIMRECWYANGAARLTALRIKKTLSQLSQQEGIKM
Nature of the experiment: Inhibition of human recombinant GST-fused ALK5 expressed in Sf9 cells using casein as a substrate by radioisotopic protein kinase assay.

Mitogen-activated protein kinase 14, sequence (Q16539 whole entry): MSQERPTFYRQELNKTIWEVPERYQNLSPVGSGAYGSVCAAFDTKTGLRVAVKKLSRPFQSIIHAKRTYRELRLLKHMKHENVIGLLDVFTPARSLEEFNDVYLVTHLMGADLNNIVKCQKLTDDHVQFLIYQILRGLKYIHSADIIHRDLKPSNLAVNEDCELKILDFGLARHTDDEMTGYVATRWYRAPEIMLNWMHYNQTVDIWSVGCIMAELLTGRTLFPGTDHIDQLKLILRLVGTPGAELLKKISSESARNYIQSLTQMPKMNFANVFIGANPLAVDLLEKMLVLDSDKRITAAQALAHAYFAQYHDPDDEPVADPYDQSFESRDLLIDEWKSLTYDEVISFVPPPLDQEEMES

One may read the IC50 as the concentration that inhibits the measured activity by half. For `Cc1cccc(-c2nc(NCc3ccccc3OC(F)(F)F)sc2-c2ccc3ncnn3c2)n1`, the IC50 was greater than 10000 nM in experiment [1] and 35.9 nM at TGF-beta receptor type-1. In addition, the Ratio IC50 in the experiment filed under Homo sapiens was greater than 279.

Regarding `Cc1cccc(-c2nc(NCc3ccc(OC(F)(F)F)cc3)sc2-c2ccc3ncnn3c2)n1`, the IC50 is greater than 10000 nM in experiment [1] and 60.9 nM on TGF-beta receptor type-1. Also, the Ratio IC50 in the experiment listed under Homo sapiens was greater than 164.

In the case of `Cc1cccc(-c2nc(NCc3cccc(C(N)=O)c3)sc2-c2ccc3ncnn3c2)n1`, the IC50 is 6190 nM in experiment [1] and 13.6 nM on TGF-beta receptor type-1. Further, in the experiment listed under Homo sapiens, the Ratio IC50 came out at 455.

In the case of `Cc1cccc(-c2nc(NCc3cccc(Cl)c3Cl)sc2-c2ccc3ncnn3c2)n1`, the IC50 was greater than 10000 nM in experiment [1] and 34.3 nM on TGF-beta receptor type-1. Moreover, the Ratio IC50 in the experiment listed under Homo sapiens is greater than 292.

Regarding `Cc1cccc(-c2nc(NCc3cccc(F)c3F)sc2-c2ccc3ncnn3c2)n1`, the IC50 in experiment [1] worked out at 7200 nM; at TGF-beta receptor type-1 it was 29.4 nM. Further, the Ratio IC50 in the experiment filed under Homo sapiens is 245.

Regarding `Cc1cccc(-c2nc(NCc3ccc(F)c(F)c3)sc2-c2ccc3ncnn3c2)n1`, the concentration for half-maximal inhibition (IC50) in experiment [1] worked out at 3580 nM; on TGF-beta receptor type-1 it was 7.43 nM. In the experiment filed under Homo sapiens, the Ratio IC50 came out at 482.

On to `Cc1cccc(-c2sc(NCc3cccc(C(N)=O)c3)nc2-c2ccc3ncnn3c2)n1`, for which the values for the half-inhibitory concentration (IC50) (in experiment [1]; on TGF-beta receptor type-1) were greater than 10000 nM and 12 nM, respectively. The Ratio IC50 in the experiment listed under Homo sapiens was greater than 833.

On to `Cc1cccc(-c2nc(NCc3ccccc3)sc2-c2ccc3ncnn3c2)n1`, for which the IC50 in experiment [1] worked out at 5530 nM; on TGF-beta receptor type-1 it was 11.3 nM. The Ratio IC50 in the experiment listed under Homo sapiens is 489.

For `Cc1cccc(-c2nc(NCc3cccc(C#N)c3)sc2-c2ccc3ncnn3c2)n1`, the IC50 in experiment [1] came to 3780 nM; at TGF-beta receptor type-1, 9.26 nM. The Ratio IC50 in the experiment listed under Homo sapiens is 408.

With `COc1cc(CNc2nc(-c3cccc(C)n3)c(-c3ccc4ncnn4c3)s2)cc(OC)c1`, the results for the IC50 (in experiment [1]; on TGF-beta receptor type-1) were 7990 nM and 16.5 nM, respectively. Also, in the experiment listed under Homo sapiens, the Ratio IC50 came out at 484.

Regarding `COc1cccc(CNc2nc(-c3cccc(C)n3)c(-c3ccc4ncnn4c3)s2)c1`, the IC50 in experiment [1] is greater than 10000 nM; on TGF-beta receptor type-1, 11.4 nM. The Ratio IC50 in the experiment filed under Homo sapiens was greater than 877.

For `Cc1cccc(-c2nc(NCc3cc(F)cc(F)c3)sc2-c2ccc3ncnn3c2)n1`, the IC50 in experiment [1] amounted to 3820 nM; at TGF-beta receptor type-1 it was 8.92 nM. Further, in the experiment filed under Homo sapiens, the Ratio IC50 turned out to be 428.

Consider `Cc1cccc(-c2nc(NCc3ccc(Cl)cc3)sc2-c2ccc3ncnn3c2)n1`, for which the IC50 in experiment [1] was greater than 10000 nM; at TGF-beta receptor type-1, 15.8 nM. Further, the Ratio IC50 in the experiment filed under Homo sapiens is greater than 633.

Regarding `Cc1cccc(-c2nc(NCc3cccc(Cl)c3)sc2-c2ccc3ncnn3c2)n1`, the IC50 is 3280 nM in experiment [1] and 10.2 nM at TGF-beta receptor type-1. Further, the Ratio IC50 in the experiment filed under Homo sapiens came to 322.

Consider `Cc1cccc(-c2nc(NCc3ccccc3C)sc2-c2ccc3ncnn3c2)n1`, for which the concentration for half-maximal inhibition (IC50) in experiment [1] was greater than 10000 nM; at TGF-beta receptor type-1, 16.9 nM. Moreover, the Ratio IC50 in the experiment filed under Homo sapiens is greater than 592.

In the case of `Cc1cccc(-c2nc(NCc3cc(Cl)cc(Cl)c3)sc2-c2ccc3ncnn3c2)n1`, the IC50 is greater than 10000 nM in experiment [1] and 15.1 nM at TGF-beta receptor type-1. Also, the Ratio IC50 in the experiment filed under Homo sapiens was greater than 662.

For `Cc1cccc(-c2sc(NCc3ccccc3)nc2-c2ccc3ncnn3c2)n1`, the IC50 in experiment [1] came out at 8820 nM; on TGF-beta receptor type-1, 24.5 nM. The Ratio IC50 in the experiment listed under Homo sapiens worked out at 360.

For `Cc1cccc(-c2nc(NCc3ccccc3F)sc2-c2ccc3ncnn3c2)n1`, the IC50 in experiment [1] is greater than 10000 nM; on TGF-beta receptor type-1 it was 10.4 nM. Besides, the Ratio IC50 in the experiment filed under Homo sapiens is greater than 962.

In the case of `Cc1cccc(-c2nc(NCc3cccc(C)c3C)sc2-c2ccc3ncnn3c2)n1`, the IC50 is greater than 10000 nM in experiment [1] and 22.1 nM on TGF-beta receptor type-1. Also, the Ratio IC50 in the experiment listed under Homo sapiens is greater than 452.

`Cc1cccc(-c2nc(NCc3ccccc3Cl)sc2-c2ccc3ncnn3c2)n1`: the concentration for half-maximal inhibition (IC50) came to 5860 nM in experiment [1] and 15.5 nM at TGF-beta receptor type-1. Also, the Ratio IC50 in the experiment filed under Homo sapiens stood at 378.

Consider `Cc1cccc(-c2sc(NCc3cccc(C#N)c3)nc2-c2ccc3ncnn3c2)n1`, for which the figures for the IC50 (in experiment [1]; on TGF-beta receptor type-1) were greater than 10000 nM and 25.1 nM, respectively. For the same compound, the Ratio IC50 in the experiment listed under Homo sapiens is greater than 398.

For the compound `COc1ccc(CNc2nc(-c3cccc(C)n3)c(-c3ccc4ncnn4c3)s2)cc1`, the IC50 in experiment [1] was greater than 10000 nM; at TGF-beta receptor type-1, 24.3 nM. The Ratio IC50 in the experiment filed under Homo sapiens is greater than 412.

Regarding `Cc1cc(C)cc(CNc2nc(-c3cccc(C)n3)c(-c3ccc4ncnn4c3)s2)c1`, the IC50 was greater than 10000 nM in experiment [1] and 22 nM at TGF-beta receptor type-1. In the experiment listed under Homo sapiens, the Ratio IC50 is greater than 455.

For `Cc1ccc(CNc2nc(-c3cccc(C)n3)c(-c3ccc4ncnn4c3)s2)cc1`, the IC50 in experiment [1] is greater than 10000 nM; on TGF-beta receptor type-1 it was 8.75 nM. In the experiment filed under Homo sapiens, the Ratio IC50 was greater than 1140.

As for `Cc1cccc(-c2nc(NCc3cccc(F)c3)sc2-c2ccc3ncnn3c2)n1`, the IC50 came out at 3530 nM in experiment [1] and 7.01 nM on TGF-beta receptor type-1. Besides, the Ratio IC50 in the experiment filed under Homo sapiens was 504.

Consider `Cc1cccc(-c2nc(NCc3ccc(F)cc3)sc2-c2ccc3ncnn3c2)n1`, for which the half-maximal inhibitory concentration (IC50) in experiment [1] amounted to 9200 nM; on TGF-beta receptor type-1, 8.61 nM. The Ratio IC50 in the experiment listed under Homo sapiens was 1070.

Regarding `Cc1cccc(-c2nc(NCc3ccc(C(N)=O)cc3)sc2-c2ccc3ncnn3c2)n1`, the figures for the half-maximal inhibitory concentration (IC50) (in experiment [1]; at TGF-beta receptor type-1) were greater than 10000 nM and 25.7 nM, respectively. Besides, in the experiment filed under Homo sapiens, the Ratio IC50 is greater than 389.

`Cc1cccc(CNc2nc(-c3cccc(C)n3)c(-c3ccc4ncnn4c3)s2)c1`: the results for the IC50 (in experiment [1]; on TGF-beta receptor type-1) were 5370 nM and 11.2 nM, respectively. Moreover, the Ratio IC50 in the experiment listed under Homo sapiens worked out at 479.

In the case of `Cc1cccc(-c2nc(NCc3ccc(C#N)cc3)sc2-c2ccc3ncnn3c2)n1`, the IC50 in experiment [1] was greater than 10000 nM; at TGF-beta receptor type-1, 30.8 nM. Besides, in the experiment filed under Homo sapiens, the Ratio IC50 is greater than 325.

Regarding `Cc1cccc(-c2nc(NCc3ccc(Cl)c(Cl)c3)sc2-c2ccc3ncnn3c2)n1`, the results for the IC50 (in experiment [1]; at TGF-beta receptor type-1) were greater than 10000 nM and 21.9 nM, respectively. In the experiment listed under Homo sapiens, the Ratio IC50 was greater than 457.

In the case of `COc1ccc(CNc2nc(-c3cccc(C)n3)c(-c3ccc4ncnn4c3)s2)cc1OC`, the results for the IC50 (in experiment [1]; at TGF-beta receptor type-1) were greater than 10000 nM and 47.7 nM, respectively. For the same compound, in the experiment filed under Homo sapiens, the Ratio IC50 is greater than 210.

As for `Cc1cccc(-c2nc(NCc3cccc(OC(F)(F)F)c3)sc2-c2ccc3ncnn3c2)n1`, the IC50 in experiment [1] turned out to be 7390 nM; at TGF-beta receptor type-1, 19.3 nM. In the experiment filed under Homo sapiens, the Ratio IC50 was determined as 383.

For `COc1cccc(CNc2nc(-c3cccc(C)n3)c(-c3ccc4ncnn4c3)s2)c1OC`, the IC50 in experiment [1] was greater than 10000 nM; on TGF-beta receptor type-1 it was 43.5 nM. Besides, the Ratio IC50 in the experiment filed under Homo sapiens was greater than 230.

As for `Cc1cccc(-c2sc(NCc3ccccc3F)nc2-c2ccc3ncnn3c2)n1`, the IC50 in experiment [1] is greater than 10000 nM; at TGF-beta receptor type-1, 21.2 nM. In addition, the Ratio IC50 in the experiment filed under Homo sapiens is greater than 472.

As for `Cc1cccc(-c2[nH]c(Cc3cccc(C(N)=O)c3)nc2-c2ccc3nccnc3c2)n1`, in the experiment filed under Homo sapiens, the Ratio IC50 was determined as 28.
